Measurements taken from ChEMBL document CHEMBL5724801, “EUbOPEN Chemogenomics Library - Multiplex” (2024).
“And” between values parts separate entries of the source, which are not always exact repeats. Equal values may be shown once.

Assays:
HEK-293T = assay: Multiplex assay against HEK293T; format: toxicity, cell-based; conditions: human
In short: (§1)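 At seeding, live cells were stained with Hoechst33342, BioTracker Green Microtubule Cytoskeleton Dye, MitoTracker Red and Annexin V Alexa Fluor 680. After compound addition they were imaged on a CQ1 microscope at 37°C and 5% CO2, and CellPathfinder machine-learning gating sorted them into Hoechst high-intensity objects or normal cells, with normal cells further split into healthy, pyknosed or fragmented nuclei and pyknosed cells into mitotic or apoptotic. Tubulin, mitochondrial-mass and membrane-permeability phenotypes are given as per cents of cells with healthy nuclei.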

Fibroblast = assay: Multiplex assay against human fibroblast; format: toxicity, cell-based; in short: as §1
[1] = 12 h, 1 µM, compound concentration 1 uM
[2] = 12 h, 10 µM, compound concentration 10 uM
[3] = 24 h, 1 µM, compound concentration 1 uM
[4] = 24 h, 10 µM, compound concentration 10 uM
[5] = 48 h, 1 µM, compound concentration 1 uM
[6] = 48 h, 10 µM, compound concentration 10 uM

## CSc1ccccc1N1CCN(CCCCCC(=O)NC2CCCc3ccccc32)CC1.Cl (configuration not stated)
HEK-293T; [1]
  Population Apoptotic (%): 45%
  Population Fragmented Nuclei (%): 6%
  Population Healthy Nuclei (%): 74%
  Population Hoechst High Intensity Objects (%): 8% and 12%
  Population Membrane Permeable-Phenotype (%): 0%
  Population Mitochondria Different-Phenotype (%): 68% and 75%
  Population Mitotic Cells (%): 54%
  Population Normal (%): 91% and 87%
  Population Pyknosed Nuclei (%): 18% and 19%
  Population Tubulin-Different-Phenotype (%): 59% and 43%
  Total Cell Count: 391 and 322
HEK-293T; [2]
  Population Apoptotic (%): 80% and 79%
  Population Fragmented Nuclei (%): 8% and 5%
  Population Healthy Nuclei (%): 68% and 74%
  Population Hoechst High Intensity Objects (%): 15% and 16%
  Population Membrane Permeable-Phenotype (%): 0%
  Population Mitochondria Different-Phenotype (%): 97%
  Population Mitotic Cells (%): 20%
  Population Normal (%): 84% and 83%
  Population Pyknosed Nuclei (%): 22% and 19%
  Population Tubulin-Different-Phenotype (%): 59% and 65%
  Total Cell Count: 316 and 304
HEK-293T; [3]
  Population Apoptotic (%): 36% and 41%
  Population Fragmented Nuclei (%): 8%
  Population Healthy Nuclei (%): 79% and 75%
  Population Hoechst High Intensity Objects (%): 4% and 7%
  Population Membrane Permeable-Phenotype (%): 0%
  Population Mitochondria Different-Phenotype (%): 50% and 70%
  Population Mitotic Cells (%): 63% and 58%
  Population Normal (%): 95% and 92%
  Population Pyknosed Nuclei (%): 11% and 16%
  Population Tubulin-Different-Phenotype (%): 41% and 44%
  Total Cell Count: 508 and 356
HEK-293T; [4]
  Population Apoptotic (%): 75% and 69%
  Population Fragmented Nuclei (%): 5% and 7%
  Population Healthy Nuclei (%): 70% and 73%
  Population Hoechst High Intensity Objects (%): 21% and 20%
  Population Membrane Permeable-Phenotype (%): 0%
  Population Mitochondria Different-Phenotype (%): 98% and 97%
  Population Mitotic Cells (%): 24% and 30%
  Population Normal (%): 78% and 79%
  Population Pyknosed Nuclei (%): 23% and 18%
  Population Tubulin-Different-Phenotype (%): 53% and 48%
  Total Cell Count: 303 and 315
HEK-293T; [5]
  Population Apoptotic (%): 32% and 45%
  Population Fragmented Nuclei (%): 10%
  Population Healthy Nuclei (%): 78% and 76%
  Population Hoechst High Intensity Objects (%): 4% and 6%
  Population Membrane Permeable-Phenotype (%): 0%
  Population Mitochondria Different-Phenotype (%): 39% and 59%
  Population Mitotic Cells (%): 67% and 54%
  Population Normal (%): 95% and 93%
  Population Pyknosed Nuclei (%): 10% and 13%
  Population Tubulin-Different-Phenotype (%): 27% and 31%
  Total Cell Count: 747 and 471
HEK-293T; [6]
  Population Apoptotic (%): 76% and 56%
  Population Fragmented Nuclei (%): 11% and 13%
  Population Healthy Nuclei (%): 73%
  Population Hoechst High Intensity Objects (%): 28% and 18%
  Population Membrane Permeable-Phenotype (%): 0%
  Population Mitochondria Different-Phenotype (%): 97% and 93%
  Population Mitotic Cells (%): 23% and 43%
  Population Normal (%): 71% and 81%
  Population Pyknosed Nuclei (%): 14% and 13%
  Population Tubulin-Different-Phenotype (%): 67% and 56%
  Total Cell Count: 365 and 385
Fibroblast; [1]
  Population Apoptotic (%): 37% and 50%
  Population Fragmented Nuclei (%): 26% and 32%
  Population Healthy Nuclei (%): 49% and 41%
  Population Hoechst High Intensity Objects (%): 6% and 2%
  Population Membrane Permeable-Phenotype (%): 1% and 9%
  Population Mitochondria Different-Phenotype (%): 15% and 7%
  Population Mitotic Cells (%): 62% and 50%
  Population Normal (%): 93% and 97%
  Population Pyknosed Nuclei (%): 24% and 25%
  Population Tubulin-Different-Phenotype (%): 65% and 74%
  Total Cell Count: 126 and 135
Fibroblast; [2]
  Population Apoptotic (%): 58% and 66%
  Population Fragmented Nuclei (%): 25% and 34%
  Population Healthy Nuclei (%): 57% and 50%
  Population Hoechst High Intensity Objects (%): 5%
  Population Membrane Permeable-Phenotype (%): 0%
  Population Mitochondria Different-Phenotype (%): 78% and 36%
  Population Mitotic Cells (%): 41% and 33%
  Population Normal (%): 94%
  Population Pyknosed Nuclei (%): 17% and 14%
  Population Tubulin-Different-Phenotype (%): 95% and 92%
  Total Cell Count: 220 and 242
Fibroblast; [3]
  Population Apoptotic (%): 52% and 37%
  Population Fragmented Nuclei (%): 29% and 33%
  Population Healthy Nuclei (%): 52% and 43%
  Population Hoechst High Intensity Objects (%): 6% and 3%
  Population Membrane Permeable-Phenotype (%): 0% and 3%
  Population Mitochondria Different-Phenotype (%): 21% and 11%
  Population Mitotic Cells (%): 47% and 62%
  Population Normal (%): 93% and 96%
  Population Pyknosed Nuclei (%): 18% and 23%
